Hits are enriched below; roughly 2.3% of the tested compounds scored in any of these assays.
CHT allo act = human CHT allosteric activation. B-score at 10 µM. CHT-expressing cells, membrane potential dye, choline EC20; hits give high values; LV-AA mutant CHT in HEK293 cells. Q9GZV3. 310,000 compounds, 0.49% hits;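 active means initial fluorescence not abnormally high and integrated response B-score, plate-corrected, over 3 SD above library mean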
CHT inh = inhibitors of human choline transporter CHT | Q9GZV3 | CHT-expressing cells, membrane potential dye, choline response; hits give low values | B-score at 10 µM | 310,000 compounds, 0.86% hits | AID 488975;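 active means B-score over 3 SD under the library average, and starting fluorescence ratio not unusually high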;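 further: choline stimulus applied at its EC90 after an EC20 pre-addition; B-score computed on integrated fluorescence ratio after choline addition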
GPR7 antag = antagonists of human GPR7 (neuropeptides B/W receptor 1) | P48145 | GPR7-expressing cells, fluorescence antagonist assay | inhibition, % at 4.4 µM | 290,000 compounds, 1.1% hits | AID 1861; in the data active means inhibition above about 16%, passing the limit was not always enough;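 further: cells stimulated with the agonist NPW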
p-CIP stab down = lowers stability of the mouse p/CIP coactivator protein | decrease of EGFP signal, % at 10 µM | F442A p/CIP-EGFP cells, EGFP fluorescence, 16 h | 290,000 compounds, 0.01% hits | Q05BA5;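 active means EGFP signal decrease of at least 30% at 10 µM or well 3 SD below plate mean, unless failing retest; inactive means the rest, including hits failing retest or dose response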
T cell modulator = T cell immune modulators affecting CD8 T cell-vesicle binding. 2C CD8+ T cell-vesicle binding, flow cytometry; hits give low values. response (vesicle binding), % at 7 µM. 330,000 compounds, 0.068% hits;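 active means response, share of CD8 T cells binding vesicles, and their 90th percentile fluorescence all below set limits, cut at about 80% in these data, passing the limit was not always enough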;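 further: values below 100% mean blocked vesicle binding to the CD8+ T cells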
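Assay system: 2C TCR transgenic mouse naive CD8+ T cells, MACS-purified | Read-out: CD8+ gate FL2 mean fluorescence as % of same-row positive control | Signal: High-throughput flow cytometry with anti-B7-1 and anti-CD8 staining | Timing: Binding step 1.5 h, 37 °C, antibody labelling 20 min, ice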
Pemphigus Ab inh = human desmoglein-3 autoantibody binding inhibition; DSG3-coupled beads, scFv-anti-DSG3-GFP binding, flow cytometry; hits give low values; binding (percent of control), % at 10 µM; 310,000 compounds, 0.48% hits;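 active means binding more than 3 SD below its plate's average and above zero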;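 further: hits lower antibody fragment binding to DSG3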
Target sequence (P32926 whole entry, looked up, the tested form may be a part): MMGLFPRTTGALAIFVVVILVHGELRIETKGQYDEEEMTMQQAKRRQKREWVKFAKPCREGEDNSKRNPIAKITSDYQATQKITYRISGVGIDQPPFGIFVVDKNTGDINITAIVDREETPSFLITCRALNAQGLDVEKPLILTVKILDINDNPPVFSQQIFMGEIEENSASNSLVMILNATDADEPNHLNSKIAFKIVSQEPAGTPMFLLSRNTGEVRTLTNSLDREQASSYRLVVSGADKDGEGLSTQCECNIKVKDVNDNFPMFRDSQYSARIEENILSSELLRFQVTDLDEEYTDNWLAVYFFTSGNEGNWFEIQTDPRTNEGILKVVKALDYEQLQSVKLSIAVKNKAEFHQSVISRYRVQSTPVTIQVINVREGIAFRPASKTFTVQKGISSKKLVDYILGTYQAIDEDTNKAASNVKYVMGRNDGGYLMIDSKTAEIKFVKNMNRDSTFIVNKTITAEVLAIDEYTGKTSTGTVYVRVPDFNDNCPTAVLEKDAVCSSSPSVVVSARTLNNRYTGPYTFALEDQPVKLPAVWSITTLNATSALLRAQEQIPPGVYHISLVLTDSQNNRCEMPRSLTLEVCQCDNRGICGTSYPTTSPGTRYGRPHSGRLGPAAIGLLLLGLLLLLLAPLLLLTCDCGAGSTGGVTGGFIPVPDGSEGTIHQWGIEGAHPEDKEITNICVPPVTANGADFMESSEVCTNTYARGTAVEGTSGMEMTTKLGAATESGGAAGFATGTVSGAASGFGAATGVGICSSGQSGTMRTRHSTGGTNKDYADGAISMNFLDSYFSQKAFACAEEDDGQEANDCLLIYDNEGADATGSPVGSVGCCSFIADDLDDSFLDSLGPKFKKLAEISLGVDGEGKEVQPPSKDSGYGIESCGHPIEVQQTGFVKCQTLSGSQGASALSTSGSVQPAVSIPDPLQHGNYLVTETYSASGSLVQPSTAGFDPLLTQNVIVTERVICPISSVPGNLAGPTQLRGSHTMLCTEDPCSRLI
Of the large screens only hits and unclear results are named; the others gave an inactive call.

c1ccc2c(c1)ccc1ccccc12	none (no result: CHT allo act, CHT inh, GPR7 antag, p-CIP stab down)
O=C(O)c1cccc(-n2nnnc2SCc2ccccn2)c1	GPR7 antag 19 (no result: Pemphigus Ab inh)
Cc1cccc(NC(=O)COC(=O)C2C3CC4OC(=O)C2C4C3)c1C (centres undefined)	Pemphigus Ab inh 57
CN(C(=O)c1cccc(NC(=O)Cc2ccc(NC(=O)C3CCCN(C(=O)C4CCC4)C3)cc2)c1)C1CCCC1 (centres undefined)	none (no result: CHT allo act, CHT inh, GPR7 antag, p-CIP stab down, T cell modulator)
CCN(CC)CC(=O)Nc1cc(N(C)C)nc2ccccc12	none
CCOC(=O)c1ccc(NC(=O)c2nc[nH]c2C(=O)NC[C@H](C)O)cc1	none (no result: CHT allo act, CHT inh, GPR7 antag, p-CIP stab down, T cell modulator)
CCOC(=O)c1cn(-c2ccc([N+](=O)[O-])cc2)c2cc(Cl)c([N+](=O)[O-])cc2c1=O	Pemphigus Ab inh 62
CCCOc1ccc(N2C(=O)CC(N(C(=O)c3ccco3)c3ccc(OCCC)cc3)C2=O)cc1 (centres undefined)	T cell modulator 0.0
COc1ccc(-c2csc(N(CCCN(C)C)C(=O)c3ccccc3Cl)n2)cc1	CHT inh -8.8 (no result: p-CIP stab down)
Cc1ccccc1Nc1nc(N)nc(COC(=O)c2ccc3c(c2)OCCO3)n1	none (no result: CHT allo act, CHT inh, GPR7 antag, p-CIP stab down, T cell modulator)
Cc1cccc(-n2nc3c(c2NC(=O)c2ccco2)CS(=O)C3)c1C (centres undefined)	none
O=C1CCN(Cc2ccco2)C(=S)N1	none (no result: CHT allo act, CHT inh, GPR7 antag, p-CIP stab down, T cell modulator)
COc1ccc(CNC(=O)C2CC(c3cccc(OC)c3)=NO2)cc1 (centres undefined)	none
Cc1nc(CNC(=O)C2CCC(=O)N(CCc3ccc(Cl)cc3)C2)sc1C (centres undefined)	T cell modulator 47 (no result: Pemphigus Ab inh)
CCOC(=O)C(NC(=O)c1ccccc1)C(C)(C)SCc1ccccc1 (centres undefined)	none (no result: CHT allo act, CHT inh, GPR7 antag, p-CIP stab down, T cell modulator)
O=C1NC(=O)C2(CCCCCCC2)N1	none (no result: CHT allo act, CHT inh, GPR7 antag, p-CIP stab down, T cell modulator)
O=c1c2ccccc2sn1-c1ccc(Cl)cc1Cl	Pemphigus Ab inh 61 (no result: CHT allo act, CHT inh, GPR7 antag, p-CIP stab down, T cell modulator)
c1ccc2c(N3CCCCC3)nc(N3CCCCC3)nc2c1	none (no result: Pemphigus Ab inh)
CCOC(=O)C1=C[C@]2(CC)CCCN3CCc4c(n1c1ccccc41)[C@@H]32	Pemphigus Ab inh 75
Cc1cccc(-n2nc3c(c2NC(=O)c2ccco2)CSC3)c1C	Pemphigus Ab inh 87
O=C1c2ccccc2C(=O)N1CCCn1ccnc1	Pemphigus Ab inh 91
O=[N+]([O-])c1ccc(Sc2cccc[n+]2[O-])c2nonc12	GPR7 antag 20 (no result: CHT allo act, CHT inh, T cell modulator)
CCn1c2ccccc2nc2cc3c(cc21)c(Cl)c(=O)c1ccccc13	none (no result: CHT allo act, CHT inh, GPR7 antag, p-CIP stab down, T cell modulator)
CCc1cccc(C)c1NC(=O)Cc1ccsc1	none (no result: Pemphigus Ab inh)
CCc1ccccc1NNC(=O)c1snnc1C	T cell modulator 52
COCCn1c(-c2ccc(Br)cc2)csc1=Nc1cccnc1	none
CC[C@]12CCCN3CCc4c(n(c5ccccc45)C(=O)C1)[C@@H]32	none (no result: GPR7 antag, p-CIP stab down)
COC(=O)c1ccc(CSc2nnc(N)s2)cc1	GPR7 antag 19
Cc1cc(C)nc(N2N=C(C(C)(C)C)CC2=O)n1	none
O=C(c1ccc(=O)[nH]c1)N(Cc1cccs1)C1(C(=O)NC2CCCC2)CCCCC1	none
CCNC(=O)c1ccc(CSc2nc3ccccc3s2)cc1	none (no result: Pemphigus Ab inh)
CCN(C[C@H]1N[C@@](Cc2ccccc2)(C(=O)OC)[C@H]2C(=O)N(Cc3ccccc3)C(=O)[C@@H]12)C(=O)C1CCCCC1	none (no result: CHT allo act, CHT inh, GPR7 antag, p-CIP stab down)
CCOC(=O)Oc1ccc2oc(=O)cc(C)c2c1	none
O=C1N/C(=N\S(=O)(=O)Cc2ccccc2)S/C1=C/c1cc([N+](=O)[O-])ccc1O	GPR7 antag 18
CCCCN(CC)CCCNC(=O)c1cc2cc3ccc(C)cc3nc2o1	Pemphigus Ab inh 69
CN(C)S(=O)(=O)c1cc(NC(=O)COC(=O)CCSc2ccc(Cl)cc2)ccc1Cl	GPR7 antag 21
CCC(=O)N1CCc2cc(S(=O)(=O)N(C)c3ccc(Br)cc3)ccc21	Pemphigus Ab inh 73 (no result: CHT allo act, CHT inh, T cell modulator)
O=C(O)c1cc(-n2nnnc2SCc2ccccc2F)ccc1Cl	Pemphigus Ab inh 74
CN(C(=O)C1CC1)C1CCS(=O)(=O)C1 (centres undefined)	Pemphigus Ab inh 84 (no result: GPR7 antag, p-CIP stab down)
CCOc1ccc2nc(SCC(=O)NC3CCCc4ccccc43)sc2c1 (centres undefined)	Pemphigus Ab inh 64

Bioassay records: PubChem BioAssay, several laboratories
